According to publication PMC2806602 (The Journal of neuroscience : the official journal of the …, 2009):
Changes are numbered by the printed parent chain.

Columns and labels:
GluRδ2^Lc D782A = target: T1, GluRδ2^Lc D782A (Rattus norvegicus, UniProt Q63226, A654T/D782A); assay: Two-electrode voltage-clamp recordings in Xenopus oocytes, GluRδ2^Lc D782A; format: cell-based
T1 sequence (Q63226 24-1007 A654T/D782A): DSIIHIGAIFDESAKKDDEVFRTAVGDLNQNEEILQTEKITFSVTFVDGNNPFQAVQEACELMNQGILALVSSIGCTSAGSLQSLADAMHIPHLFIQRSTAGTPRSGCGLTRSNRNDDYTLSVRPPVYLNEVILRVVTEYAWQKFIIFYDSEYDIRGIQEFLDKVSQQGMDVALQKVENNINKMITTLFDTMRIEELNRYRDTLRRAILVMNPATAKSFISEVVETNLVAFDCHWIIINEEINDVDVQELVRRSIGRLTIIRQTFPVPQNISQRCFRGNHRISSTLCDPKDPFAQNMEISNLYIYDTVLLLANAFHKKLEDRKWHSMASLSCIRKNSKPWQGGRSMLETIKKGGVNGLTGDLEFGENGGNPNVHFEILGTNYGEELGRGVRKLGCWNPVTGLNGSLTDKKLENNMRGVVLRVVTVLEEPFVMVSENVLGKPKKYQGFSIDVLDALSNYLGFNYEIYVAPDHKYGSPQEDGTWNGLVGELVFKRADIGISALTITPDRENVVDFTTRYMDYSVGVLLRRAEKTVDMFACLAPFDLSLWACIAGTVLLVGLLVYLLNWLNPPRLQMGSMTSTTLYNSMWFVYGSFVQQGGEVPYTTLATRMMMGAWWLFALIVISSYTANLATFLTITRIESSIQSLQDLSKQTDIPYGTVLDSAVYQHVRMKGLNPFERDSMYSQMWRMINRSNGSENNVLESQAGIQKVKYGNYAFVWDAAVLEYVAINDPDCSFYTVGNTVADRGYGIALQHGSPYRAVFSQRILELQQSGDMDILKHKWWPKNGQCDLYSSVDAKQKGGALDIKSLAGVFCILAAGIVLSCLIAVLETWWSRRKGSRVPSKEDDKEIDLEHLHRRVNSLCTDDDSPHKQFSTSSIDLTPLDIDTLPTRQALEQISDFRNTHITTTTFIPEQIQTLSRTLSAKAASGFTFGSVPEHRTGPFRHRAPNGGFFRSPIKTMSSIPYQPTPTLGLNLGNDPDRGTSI

GluRδ2^Lc R530K = target: T2, GluRδ2^Lc R530K (Rattus norvegicus, UniProt Q63226, A654T/R530K); assay: Two-electrode voltage-clamp recordings in Xenopus oocytes, GluRδ2^Lc R530K; format: cell-based; details: 3 mM Ca^2+; baseline spontaneously active current; ± SEM
T2 sequence (Q63226 24-1007 R530K/A654T): T1 sequence (Q63226 24-1007 A654T/D782A) with R507K, A759D
In short: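 Oocytes expressing the Lc mutant were kept in 25 μM NASP to prevent cytotoxicity. Two-electrode voltage clamp at −40 mV and 23°C, 24–72 h after cRNA injection. Bath: 90 mM NaCl, 3 mM KCl, 0.5 mM BaCl2, 10 mM HEPES, pH 7.6. Choline or NMDG chloride balanced Cl− and osmolarity. Values are fold increase over the Ca2+-free spontaneously active baseline on applying 3 mM Ca2+, given as mean ± SEM over oocytes.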

SMILES	Ca^2+ potentiation (relative to baseline) (GluRδ2^Lc D782A; 3 mM Ca^2+, ± SEM) [fold]	Ca^2+ potentiation (relative to baseline) (GluRδ2^Lc R530K) [fold]	D-serine + 0 mM Ca^2+ nH (GluRδ2^Lc D782A; Hill slope, 0 mM Ca^2+)	D-serine + 3 mM Ca^2+ nH (GluRδ2^Lc D782A; Hill slope, 3 mM Ca^2+)
[Ca+2] [Ca^2+, calcium]	0.8 ± 0.02	3.3 ± 0.20	–	–
N[C@H](CO)C(=O)O [D-serine]	–	–	1.0	1.1
